Experimental data taken from ChEMBL document CHEMBL1157220, “Isoflavonoids and other compounds from Psorothamnus arborescens with antiprotozoal activities” (J Nat Prod, 2006).
pIC50: −log10 of the molar value.

Legend:
[1] = system: Trypanosoma brucei brucei; assay: Antitrypanosomal activity against Trypanosoma brucei brucei MITat 1.2 variant 221 after 72 hrs; assay type: functional, organism-based
In short: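 Bloodstream-form parasites grown axenically in HMI-9, seeded late log phase at 10⁵ cells/mL, exposed with or without compound 72 h at 37 °C, humidified 5% CO₂. p-Nitrophenyl phosphate (20 mg/mL solution in 1 M NaOAc pH 5.5, 1% Triton X-100) added, further 6-8 h at 37 °C; acid phosphatase read at 405 nm. IC50 versus untreated control from four-parameter dose-response fit.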

Vero = assay: Cytotoxicity against african green monkey Vero cells; assay type: cell-based; conditions: Chlorocebus sabaeus
Leishmania donovani = assay: Antileishmanial activity against Leishmania donovani MHOM/SD/62/IS-CL2D axenic amastigotes after 3 days; assay type: functional, organism-based; conditions: 72 h
In short: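 Amastigote-like L. donovani parasites were grown axenically in vitro and exposed to compounds for three days. Viability was read with a tetrazolium dye-based reagent, following a previously described protocol.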

PC-3 = assay: Cytotoxicity against human PC3 cells; assay type: cell-based
[2] = Selectivity of IC50 for Trypanosoma brucei brucei MITat 1.2 variant 221 to IC50 for african green monkey Vero cells

SMILES | pIC50 [1] | pIC50 (Vero) | pIC50 (Leishmania donovani) | pIC50 (PC-3) | Selectivity ratio [2]
COc1ccc(-c2coc3cc(OC)ccc3c2=O)cc1 | < 4.00 | – | – | – | –
O=c1c(-c2ccc(O)c(O)c2)coc2cc(O)ccc12 | 5.15 | 3.87 | – | – | –
CC1(C)CCc2c(-c3coc4cc(O)cc(O)c4c3=O)ccc(O)c2O1 | 4.24 | – | 4.42 | 3.97 | –
CC1(C)CCc2cc(-c3coc4cc(O)cc(O)c4c3=O)cc(O)c2O1 | 4.11 | – | 4.17 | 4.10 | –
CC(C)=CCc1c(-c2coc3cc(O)cc(O)c3c2=O)ccc(O)c1O | 4.92 | 4.43 | 4.89 | 4.90 | –
COc1ccc2c(C=O)c(-c3cc4c(cc3O)OCO4)oc2c1 | < 3.60 | < 3.60 | < 3.60 | < 3.60 | –
C=CC(C)(C)c1cc(OC)c(OC)cc1-c1coc2cc(OC)cc(OC)c2c1=O | 4.38 | – | 4.07 | 3.87 | –
COc1cc(OC)c2c(=O)c(-c3cc(CC=C(C)C)c(OC)c(OC)c3)coc2c1 | 5.11 | 4.35 | 4.38 | 4.51 | –
Oc1ccc2c(c1)OCC1c3cc4c(cc3OC21)OCO4 (racemic) | 3.89 | < 3.60 | < 3.60 | < 3.60 | –
Oc1ccc2c(c1O)OCC1c3cc4c(cc3OC21)OCO4 (racemic) | 5.43 | 5.48 | 4.43 | 4.55 | –
O=c1c(-c2ccccc2)coc2cc(O)ccc12 [7-HYDROXY ISOFLAVONE] | 4.03 | – | 3.95 | – | –
COc1cc2cc(c1Cl)N(C)C(=O)C[C@H](OC(=O)C(C)C)[C@]1(C)O[C@@H]1[C@H](C)[C@@H]1C[C@@](O)(NC(=O)O1)[C@H](OC)/C=C/C=C(\C)C2 [ANSAMITOCIN P3] | – | 8.92 | – | – | –
O=c1cc(-c2ccc(O)cc2)oc2cc(O)cc(O)c12 [APIGENIN] | 4.92 | – | – | – | –
COc1ccc(-c2coc3cc(O)cc(O)c3c2=O)cc1 [BIOCHANIN] | 4.91 | – | 4.05 | – | –
COc1ccc(-c2coc3cc(O)ccc3c2=O)cc1O [CALYCOSIN] | 4.90 | 3.80 | 4.00 | 3.89 | 15
O=c1c(-c2ccc(O)cc2)coc2cc(O)ccc12 [DAIDZEIN] | 4.63 | – | – | – | –
COc1ccc(-c2coc3cc(O)ccc3c2=O)cc1 [FORMONONETIN] | 4.04 | – | – | – | –
C=CC(C)(C)c1cc(OC(C)=O)c(OC(C)=O)cc1-c1coc2cc(OC(C)=O)cc(OC(C)=O)c2c1=O [FREMONTIN TETRAACETATE] | 4.17 | – | 4.37 | 4.18 | –
O=c1c(-c2ccc(O)cc2)coc2cc(O)cc(O)c12 [GENISTEIN] | 5.38 | 4.48 | 4.14 | – | –
CC(C)=CCc1cc(-c2coc3cc(O)cc(O)c3c2=O)cc(O)c1O [GLYCYRRHISOFLAVONE] | 4.48 | 4.28 | 4.33 | 4.21 | –
O=C(/C=C/c1ccc(O)cc1)c1ccc(O)cc1O [ISOLIQUIRITIGENIN] | 4.48 | 4.18 | 4.68 | 4.33 | –
CC1(C)CC[C@]2(C(=O)O)CC[C@]3(C)C(=CC[C@@H]4[C@@]5(C)CC[C@H](O)C(C)(C)[C@@H]5CC[C@]43C)[C@@H]2C1 [OLEANOLIC_ACID] | 4.37 | < 3.60 | < 3.60 | 3.68 | –
N=C(N)c1ccc(OCCCCCOc2ccc(C(=N)N)cc2)cc1 [PENTAMIDINE] | – | – | 5.82 | – | –
COc1cc([C@@H]2c3cc4c(cc3[C@H](O)[C@H]3COC(=O)[C@H]23)OCO4)cc(OC)c1OC [PODOFILOX] | – | – | – | 7.90 | –
COc1cc(O)c2c(=O)c(-c3ccc(O)cc3)coc2c1 [PRUNETIN] | 4.69 | – | – | – | –
Cc1ccc(C(=O)Nc2ccc(S(=O)(=O)O)c3cc(S(=O)(=O)O)cc(S(=O)(=O)O)c23)cc1NC(=O)c1cccc(NC(=O)Nc2cccc(C(=O)Nc3cc(C(=O)Nc4ccc(S(=O)(=O)O)c5cc(S(=O)(=O)O)cc(S(=O)(=O)O)c45)ccc3C)c2)c1 [SURAMIN] | 6.72 | – | – | – | –
C=CC(C)(C)c1cc(OC)c(OC)cc1-c1coc2cc(OC)cc(O)c2c1=O [TRIMETHYLFREMONTIN] | 4.49 | – | < 3.60 | 3.84 | –
